Laboratory results as given in ChEMBL document CHEMBL1122593, “Phosphorus-nitrogen compounds. 24. Phosphoramide mustard carrier derivatives” (1984).
“And” between values parts separate entries of the source, which are not always exact repeats. Identical values can stand only once.

Legend:
L1210 [1] = test: Antitumor activity against L1210 lymphoid leukemia and treated mean survival time per control mean survival time was determined at 500 mg/kg; format: functional, Mus musculus
How it was run: (§1)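 Mice bearing L1210 lymphoid leukaemia, tested by NCI contractors. Compound given as a single injection 1 day after tumour cell inoculation. T/C% = (treated/control) × 100.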

P388 = test: Antitumor activity against P388 Lymphocytic leukemia and treated mean survival time per control mean survival time was determined at 200 mg/kg; format: functional, Mus musculus
How it was run: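 Mice bearing P388 lymphocytic leukaemia, tested by NCI contractors. Compound given as five consecutive injections beginning 1 day after tumour cell inoculation. T/C% = (treated/control) × 100.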

Mus musculus = test: Antitumor activity against CD8F1 mammary tumor and treated mean survival time per control mean survival time was determined at 300 mg/kg; format: functional
How it was run: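 Mice bearing CD8F1 mammary tumour, tested by NCI contractors. Compound given as a single injection starting 20 days after tumour cell inoculation. T/C% = (treated/control) × 100.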

L1210 [2] = test: Antitumor activity against L1210 lymphoid leukemia and treated mean survival time per control mean survival time was determined at 300 mg/kg; format: functional, Mus musculus; how it was run: as §1
[3] = Antitumor activity against Lewis lung carcinomia and treated mean survival time per control mean survival time was determined at 50 mg/kg; format: functional, Mus musculus
How it was run: (§2)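 Mice bearing Lewis lung carcinoma, tested by NCI contractors. Compound given as nine consecutive injections beginning 1 day after tumour cell inoculation. T/C% = (treated/control) × 100.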

[4] = Antitumor activity against Lewis lung carcinomia and treated mean survival time per control mean survival time was determined at 400 mg/kg; format: functional, Mus musculus; how it was run: as §2

## CC/C(=C(/CC)c1ccc(OP(=O)(Cl)N(CCCl)CCCl)cc1)c1ccc(OP(=O)(Cl)N(CCCl)CCCl)cc1 (centres undefined)
L1210 [1]
  T/C: 100%

## CC/C(=C(/CC)c1ccc(OP(N)(=O)N(CCCl)CCCl)cc1)c1ccc(OP(N)(=O)N(CCCl)CCCl)cc1 (centres undefined)
P388; 200 mg/kg
  T/C: 100% and 104%
Mus musculus
  T/C: 39%
L1210 [2]
  T/C: 113%

## NP(=O)(Oc1cccc2c(OP(N)(=O)N(CCCl)CCCl)cccc12)N(CCCl)CCCl (centres undefined)
L1210 [1]
  T/C: 95%

## NP(=O)(Oc1c2occc2cc2ccc(=O)oc12)N(CCCl)CCCl (centres undefined)
P388
  T/C: 114%

## CC(C)N1C[C@@H](COc2cccc3ccccc23)O[P@@]1(=O)N(CCCl)CCCl (racemic)
L1210 [1]; 500 mg/kg
  T/C: 130% and 110% and 90%

## CC(C)N1C[C@H](COc2cccc3ccccc23)O[P@@]1(=O)N(CCCl)CCCl (racemic)
[3]
  T/C: 95%
[4]
  T/C: 90%
